Measured values taken from ChEMBL document CHEMBL4196194, “De Novo Design of α-Helical Lipopeptides Targeting Viral Fusion Proteins: A Promising Strategy for Relatively Broad-Spectrum Antiviral Drug Discovery” (J Med Chem, 2018).
Calls of active or inactive are those of the source. The calls are words filed in the database; no cut-off is given here. Where a SMILES comes first, the peptide text is derived from it. [ ]: non-standard residue; d: D form. The star is where a group is joined. Palmitoyl = CCCCCCCCCCCCCCCC(=O)*; X1 = O=[N+]([O-])c1ccc(*)c2onnc12; βAla = NCCC(=O)O

Legend:
Influenza A virus [1] = assay: Antiviral activity against influenza A virus Hong Kong/8/1968(H3N2) infected in HEK293T cells assessed as inhibition of viral replicon activity incubated for 30 hrs by dual-Glo luciferase assay; assay type: functional, organism-based
Procedure, shortened: (§1)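 HEK293T cells (2.5 × 10^4/well) transfected with plasmids for NP, PB1, PB2, PA plus p0LN-S-Luc firefly and pRL-SV40 Renilla reporters; serially diluted compound added 6 h post-transfection, luciferase read after 30 h by Dual-Glo. Activity = firefly/Renilla ratio; % inhibition normalized to positive and negative controls, curve-fitted; three independent measurements.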

[2] = Drug distribution in acidic vesicles intracellular compartments of MDCK cells incubated for 1 hrs by LysoTracker Red DND-99 staining based confocal microscopy; assay type: ADME, cell-based, Canis lupus familiaris; conditions: dog
Procedure, shortened: (§2)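 MDCK cells were pre-stained with 100 nM LysoTracker Red for 1.5 h and washed. They were then given 5 μM NBD-labelled lipopeptide in phenol-red-free DF-12 at 37 °C, 5% CO2. Confocal imaging with a 20× objective was done at 10 min, 30 min, 1 h, 2 h and 4 h. Peptide was read in the FITC channel and acidic compartments in the red channel, with colocalization assessed on merged images.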

[3] = Drug distribution in acidic vesicles intracellular compartments of MDCK cells incubated for 4 hrs by LysoTracker Red DND-99 staining based confocal microscopy; assay type: ADME, cell-based, Canis lupus familiaris; conditions: dog; procedure, shortened: as §2
Influenza A virus [4] = assay: Antiviral activity against Influenza A virus (A/Puerto Rico/8/1934(H1N1)) infected in HEK293T cells assessed as inhibition of viral replicon activity incubated for 30 hrs by dual-Glo luciferase assay; assay type: functional, organism-based; procedure, shortened: as §1
[5] = Drug distribution in cell membrane of MDCK cells incubated for 0.5 hrs by confocal microscopy; assay type: ADME, cell-based, Canis lupus familiaris; conditions: dog; procedure, shortened: as §2

With CCCCCCCCCCCCCCCC(=O)NCCCC[C@H](NC(=O)CCNC(=O)[C@H](CCCCN)NC(=O)[C@H](CCCCN)NC(=O)[C@H](CCC(N)=O)NC(=O)[C@@H](NC(=O)[C@H](CCC(=O)O)NC(=O)[C@H](CCC(=O)O)NC(=O)[C@@H](NC(=O)[C@H](CCCCN)NC(=O)[C@H](CCCCN)NC(=O)[C@H](CCC(N)=O)NC(=O)[C@@H](NC(=O)[C@H](CCC(=O)O)NC(=O)[C@H](CCC(=O)O)NC(=O)[C@@H](NC(=O)[C@H](CCCCN)NC(=O)[C@H](CCCCN)NC(=O)[C@H](CCC(N)=O)NC(=O)[C@@H](NC(=O)[C@H](CCC(=O)O)NC(=O)[C@H](CCC(=O)O)NC(=O)[C@@H](NC(=O)[C@H](CCCCN)NC(=O)[C@H](CCCCN)NC(=O)[C@H](CCC(N)=O)NC(=O)[C@@H](NC(=O)[C@H](CCC(=O)O)NC(=O)[C@H](CCC(=O)O)NC(=O)[C@@H](NC(=O)[C@H](CCCCN)NC(=O)[C@H](CCCCN)NC(=O)[C@H](CCC(N)=O)NC(=O)[C@@H](NC(=O)[C@H](CCC(=O)O)NC(=O)[C@H](CCC(=O)O)NC(=O)[C@@H](NC(=O)CCNc1ccc([N+](=O)[O-])c2nnoc12)[C@@H](C)CC)[C@@H](C)CC)[C@@H](C)CC)[C@@H](C)CC)[C@@H](C)CC)[C@@H](C)CC)[C@@H](C)CC)[C@@H](C)CC)[C@@H](C)CC)[C@@H](C)CC)C(N)=O ({X1-βAla}-IEEIQKKIEEIQKKIEEIQKKIEEIQKKIEEIQKK[βAla]K(Palmitoyl)-NH2) the inhibition (Influenza A virus [1]) was “Active”, the Drug uptake [2] was “Active” and the Drug uptake [3] was “Active”. For the same compound, the inhibition (Influenza A virus [4]) was “Active” and the Drug uptake [5] was “Active”.
